For data set [1], the system named is Rattus norvegicus. As to the kind of experiment: Antiinflammatory activity in rat assessed as inhibition of carrageenan-induced paw edema at 25 mg/kg, po preincubated for 1 hr followed by carrageenan challenge relative to control. Type of data set: functional. The gist of the method:
(§1)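 Winter carrageenan edema screen in rats. Compound was given orally as a suspension in 0.5% CMC at 100 and/or 25 mg/kg. One hour later, 1% carrageenan solution was injected into the hind paw.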
(In general: The carrageenan paw model is a standard test of acute inflammation.)

Data set [2] deals with Rattus norvegicus. Put plainly: Antiinflammatory activity in rat assessed as inhibition of carrageenan-induced paw edema at 10 mg/kg, po preincubated for 1 hr followed by carrageenan challenge relative to control. The class given is functional. A digest of the protocol:
(§2)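 Winter carrageenan paw edema in rats. Oral dosing as a suspension in 0.5% CMC was followed 1 h later by 1% carrageenan injected into the hind paw. Several doses were tested, and ED50 was read from the dose-response curve.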

The test system of data set [3] is Rattus norvegicus. Put plainly: Antiinflammatory activity in po dosed rat assessed as inhibition of carrageenan-induced paw edema preincubated for 1 hr followed by carrageenan challenge relative to control. Type of data set: functional. A digest of the protocol: as §2
Another data set concerns Mus musculus. Put plainly: Analgesic activity in po dosed mouse assessed as inhibition of acetic acid-induced writhing. Type of data set: functional. The gist of the method: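 Acetic acid writhing test after Koster, using 10 male mice per dose.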
Data set [4] relates to Rattus norvegicus. As to the kind of experiment: Antiinflammatory activity in rat assessed as inhibition of carrageenan-induced paw edema at 2.5 mg/kg, po preincubated for 1 hr followed by carrageenan challenge relative to control. Type of data set: functional. A digest of the protocol: as §2
In data set [5] the test system is Rattus norvegicus. As to the kind of experiment: Antiarthritic activity in po dosed rat assessed as reduction of adjuvant-induced foot volume administered as qd for 14 days starting on day 14 after adjuvant inoculation measured on day 28. Type of data set: functional. A digest of the protocol: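 Rats with established adjuvant arthritis (Newbould method) were dosed orally once daily for 14 days, starting on day 14 after adjuvant inoculation. Foot swelling was measured as volume. ED50 was estimated from the dose-response curve.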

Data set [6] relates to Rattus norvegicus. Put plainly: Ulcerogenic activity in po dosed rat assessed as induction of lesions in gastric mucosa measured after 24 hrs. Type of data set: toxicity, organism-based. The following applies: in vivo. A digest of the protocol:
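Compounds were suspended in 0.2% carboxymethylcellulose and given orally to seven male rats per dose, at five or more doses; controls got vehicle alone. Rats were killed 24 h later, and gastric lesions (hemorrhage, erosion, ulcer) were counted blind. MUD, the dose giving two lesions, was calculated graphically.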

Data set [7] concerns Rattus norvegicus. As to the kind of experiment: Antiinflammatory activity in rat assessed as inhibition of carrageenan-induced paw edema at 100 mg/kg, po preincubated for 1 hr followed by carrageenan challenge relative to control. Type of data set: functional. The gist of the method:
as §1

The test system of data set [8] is Rattus norvegicus. Put plainly: Antiinflammatory activity in rat assessed as inhibition of carrageenan-induced paw edema at 3 mg/kg, po preincubated for 1 hr followed by carrageenan challenge relative to control. The class given is functional. A digest of the protocol: as §2
Data set [9] concerns Rattus norvegicus. Put plainly: Antiinflammatory activity in rat assessed as inhibition of carrageenan-induced paw edema at 50 mg/kg, po preincubated for 1 hr followed by carrageenan challenge relative to control. The class given is functional. The gist of the method: as §2

For orientation: inhibition in vivo means the share of the control response that was lost under treatment. For orientation: ED50 means the dose at which the effect has come halfway, by size or by number of responders.

SMILES strings stand for the structures.

As to `O=C(O)C1CCc2c(cnn2-c2ccncc2)C1` (centres undefined), the inhibition in vivo at 25 mg/kg in the data set with Rattus norvegicus [1] came to 13.4%.

As for `O=C(O)C1CCc2c(cnn2-c2ccccc2)C1` (centres undefined), the inhibition in vivo at 10 mg/kg with Rattus norvegicus [2] worked out at 72.6%. In addition, the ED50 with Rattus norvegicus [3] came to 3.5 mg/kg; in the data set with Mus musculus it was 4.7 mg/kg; in the data set with Rattus norvegicus [5] it was 1.5 mg/kg. The inhibition in vivo at 2.5 mg/kg with Rattus norvegicus [4] was determined as 40.6%. Besides, the MUD in the data set with Rattus norvegicus [6] turned out to be 20 mg/kg.

As for `O=C(O)C1CCc2c(cnn2-c2ccc(Cl)cc2)C1` (centres undefined), the inhibition in vivo at 10 mg/kg with Rattus norvegicus [2] was 39.4%. In addition, the ED50 in the data set on Rattus norvegicus [3] was 17 mg/kg; in the data set with Mus musculus, 7 mg/kg; in the data set on Rattus norvegicus [5], 6.4 mg/kg. In the data set with Rattus norvegicus [1], the inhibition in vivo at 25 mg/kg came out at 39.4%. The MUD in the data set on Rattus norvegicus [6] is 70 mg/kg.

For the compound `O=C(O)C1CCc2c(cnn2-c2cccc(F)c2)C1` (centres undefined), the inhibition in vivo at 25 mg/kg in the data set with Rattus norvegicus [1] came to 38.2%.

In the case of `Cc1ccc(-n2ncc3c2CCC(C(=O)O)C3)cc1` (centres undefined), the inhibition in vivo at 25 mg/kg in the data set on Rattus norvegicus [1] turned out to be 38.7%.

As for `Cc1ccccc1-n1ncc2c1CCC(C(=O)O)C2` (centres undefined), the inhibition in vivo at 25 mg/kg in the data set with Rattus norvegicus [1] was found to be 0%.

Consider `COc1ccc(-n2ncc3c2CCC(C(=O)O)C3)cc1` (centres undefined), for which the inhibition in vivo at 25 mg/kg with Rattus norvegicus [1] is 9.8%.

For `O=C(O)C1CCc2c(cnn2-c2ccc(O)cc2)C1` (centres undefined), in the data set on Rattus norvegicus [7], the inhibition in vivo at 100 mg/kg stood at 14.7%.

`O=C(O)C1CCc2c(cnn2-c2cccc(C(F)(F)F)c2)C1` (centres undefined): the inhibition in vivo at 25 mg/kg with Rattus norvegicus [1] turned out to be 35.6%.

Regarding `O=C(O)C1CCc2c(cnn2-c2ccccn2)C1` (centres undefined), the inhibition in vivo at 25 mg/kg in the data set on Rattus norvegicus [1] came to 57.9%.

With `O=C(O)C1CCc2c(cnn2-c2cccc3ccccc23)C1` (centres undefined), in the data set with Rattus norvegicus [1], the inhibition in vivo at 25 mg/kg turned out to be 13.1%.

For the compound `O=C(O)C1CCc2c(cnn2Cc2ccccc2)C1` (centres undefined), the inhibition in vivo at 25 mg/kg with Rattus norvegicus [1] worked out at 15.9%.

Turning to `O=C(O)C1CCc2nn(-c3ccccc3)cc2C1` (centres undefined), the inhibition in vivo at 100 mg/kg in the data set on Rattus norvegicus [7] is 36.4%.

With `O=C(O)C1CCc2nn(-c3ccc(Cl)cc3)cc2C1` (centres undefined), the inhibition in vivo at 100 mg/kg with Rattus norvegicus [7] worked out at 17.9%.

As to `Cc1ccc(-n2cc3c(n2)CCC(C(=O)O)C3)cc1` (centres undefined), the inhibition in vivo at 100 mg/kg with Rattus norvegicus [7] was determined as 10.8%.

In the case of `Cc1ccccc1-n1cc2c(n1)CCC(C(=O)O)C2` (centres undefined), the inhibition in vivo at 100 mg/kg with Rattus norvegicus [7] turned out to be 38%.

Turning to `COc1ccc(-n2cc3c(n2)CCC(C(=O)O)C3)cc1` (centres undefined), the inhibition in vivo at 100 mg/kg in the data set on Rattus norvegicus [7] was found to be 6%.

`O=C(O)C1CCc2nn(-c3cccc(C(F)(F)F)c3)cc2C1` (centres undefined): the inhibition in vivo at 100 mg/kg with Rattus norvegicus [7] was found to be 14.8%.

`O=C(O)C1CCc2nn(-c3ccccn3)cc2C1` (centres undefined): the inhibition in vivo at 100 mg/kg in the data set with Rattus norvegicus [7] amounted to 11.5%.

As for `O=C(O)C1CCc2nn(-c3cccc4ccccc34)cc2C1` (centres undefined), the inhibition in vivo at 25 mg/kg in the data set with Rattus norvegicus [1] was 0%.

Take `O=C(O)C1CCc2nn(Cc3ccccc3)cc2C1` (centres undefined): the inhibition in vivo at 100 mg/kg in the data set with Rattus norvegicus [7] came out at 3.7%.

With `O=C(O)c1nn(-c2ccccc2)c2c1CC(C(=O)O)CC2` (centres undefined), the inhibition in vivo at 100 mg/kg with Rattus norvegicus [7] is 0%.

As for `O=C(O)c1nn(-c2ccc(Cl)cc2)c2c1CC(C(=O)O)CC2` (centres undefined), the inhibition in vivo at 100 mg/kg with Rattus norvegicus [7] was 0%.

For the compound `Cc1ccc(-n2nc(C(=O)O)c3c2CCC(C(=O)O)C3)cc1` (centres undefined), the inhibition in vivo at 100 mg/kg with Rattus norvegicus [7] was 0%.

As to `O=C(O)c1nn(-c2cccc(C(F)(F)F)c2)c2c1CC(C(=O)O)CC2` (centres undefined), the inhibition in vivo at 100 mg/kg in the data set with Rattus norvegicus [7] worked out at 0%.

`O=C(O)c1ccccc1Nc1cccc(C(F)(F)F)c1` [FLUFENAMIC ACID]: the ED50 in the data set on Rattus norvegicus [3] is 20 mg/kg; with Mus musculus, 160 mg/kg; in the data set on Rattus norvegicus [5], 5.1 mg/kg. The MUD with Rattus norvegicus [6] came to 50 mg/kg.

Consider `COc1ccc2c(c1)c(CC(=O)O)c(C)n2C(=O)c1ccc(Cl)cc1` [INDOMETHACIN], for which the values for the ED50 in the data set on Rattus norvegicus [3], in the data set with Mus musculus and in the data set on Rattus norvegicus [5] were 3.8 mg/kg, 6.3 mg/kg and 0.3 mg/kg, respectively. In the data set with Rattus norvegicus [8], the inhibition in vivo at 3 mg/kg is 35.5%. The MUD in the data set on Rattus norvegicus [6] came to 5.6 mg/kg.

`CCCCC1C(=O)N(c2ccccc2)N(c2ccccc2)C1=O` [PHENYLBUTAZONE]: the ED50 was found to be 78 mg/kg in the data set on Rattus norvegicus [3], 810 mg/kg with Mus musculus and 12 mg/kg in the data set on Rattus norvegicus [5]. Besides, the inhibition in vivo at 50 mg/kg in the data set with Rattus norvegicus [9] was 43.4%. Moreover, the MUD with Rattus norvegicus [6] is 90 mg/kg.

Values taken from ChEMBL document CHEMBL3228037, “Syntheses and antiinflammatory actions of 4,5,6,7-tetrahydroindazole-5-carboxylic acids” (J Med Chem, 1979).
